What was measured:
[1] = test system: Human immunodeficiency virus 1; experiment: Ratio EC50 for PMEA to compound for HIV1 clade A isolate 4113 infected in human H9 cells assessed as inhibition of viral replication; type: functional
How it was run: (§1)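 Ratio computed as EC50 of PMEA divided by EC50 of the test compound, both measured against the same clinical isolate in H9 cells.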

Hepatitis B virus = experiment: Antiviral activity against Hepatitis B virus infected in human HuH7 cells assessed as reduction in viral DNA level treated day 3 to day 8 post transfection by real time quantitative PCR analysis; type: functional, organism-based; details: Huh-7
[2] = test system: Human immunodeficiency virus 1; experiment: Ratio EC50 for PMEA to compound for HIV1 clade C isolate 4110 infected in human H9 cells assessed as inhibition of viral replication; type: functional; how it was run: as §1
[3] = Stability of compound in complete culture medium assessed as compound degradation into 9-(2-Phosphonomethoxypropyl)-adenine after 24 hrs by HPLC analysis; type: physicochemical
How it was run: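 Compound diluted to 0.1 mM final in one of two media and incubated at 37 °C: RPMI-1640 with 10% heat-inactivated FCS, or CEM-SS cell extract (soluble proteins 3 mg/mL in 10 mM Tris-HCl pH 7.4, 140 mM KCl). Aliquots were taken over time, frozen at −80 °C, then run on C18 reverse-phase HPLC with on-line filtration, TEAB/acetonitrile gradient and 260 nm detection. Degradation products were identified by co-injection.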

[4] = test system: Human immunodeficiency virus 1; experiment: Ratio EC50 for PMPA to compound for HIV1 clade B isolate 2101 infected in human H9 cells assessed as inhibition of viral replication; type: functional
[5] = test system: Human immunodeficiency virus 1; experiment: Ratio EC50 for PMPA to compound for HIV1 clade G isolate 3187 infected in human H9 cells assessed as inhibition of viral replication; type: functional
[6] = test system: Human immunodeficiency virus 1; experiment: Ratio EC50 for PMPA to compound for HIV1 clade C isolate 2914 infected in human H9 cells assessed as inhibition of viral replication; type: functional
[7] = test system: Human immunodeficiency virus 1; experiment: Ratio EC50 for PMPA to compound for HIV1 clade B isolate 1722 infected in human H9 cells assessed as inhibition of viral replication; type: functional

SMILES | Ratio EC50 [1] | EC50 (Hepatitis B virus) [µM] | Ratio EC50 [2] | Activity [3] [%] | Ratio EC50 [4] | Ratio EC50 [5] | Ratio EC50 [6] | Ratio EC50 [7]
Nc1ncnc2c1ncn2CCOCP(=O)([O-])[S-].[Na+].[Na+] (stereo not drawn) | 10.8 | 4.5 | 6 |  |  |  |  | 
C[C@H](Cn1cnc2c(N)ncnc21)OCP(=O)([O-])[S-].[Na+].[Na+] (stereo partly drawn) |  |  |  | 77 | 0.51 | 1.25 | 0.89 | 1.35
